Experimental findings from ChEMBL document CHEMBL4732074, “Design and synthesis of novel fluorescently labeled analogs of vemurafenib targeting MKK4” (Eur J Med Chem, 2021) are described below.

Molecules are shown by their SMILES.

Test [1] deals with T1, Dual specificity mitogen-activated protein kinase kinase 4 (Homo sapiens) (UniProt P45985).
T1 sequence (whole entry): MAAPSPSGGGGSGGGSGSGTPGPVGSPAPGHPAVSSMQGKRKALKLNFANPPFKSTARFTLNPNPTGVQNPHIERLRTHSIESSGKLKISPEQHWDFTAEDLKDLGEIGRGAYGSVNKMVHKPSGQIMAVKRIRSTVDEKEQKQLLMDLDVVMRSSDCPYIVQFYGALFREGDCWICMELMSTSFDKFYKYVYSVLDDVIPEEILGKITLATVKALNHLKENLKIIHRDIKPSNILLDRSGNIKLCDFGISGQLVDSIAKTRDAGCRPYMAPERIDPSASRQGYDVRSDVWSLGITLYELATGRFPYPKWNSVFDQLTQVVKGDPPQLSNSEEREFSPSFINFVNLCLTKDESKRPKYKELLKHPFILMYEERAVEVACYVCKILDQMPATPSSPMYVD
The test is described as follows: Inhibition of wild-type human partial length MKK4 (S84 to D399 residues) expressed in mammalian expression system assessed as residual activity at 100 nM by KINOMEscan method relative to control. Summed up:
(§1)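 DiscoverX KINOMEscan binding assay: the compound at 100 nM competes with an immobilised ligand for kinase binding. Read-out is POC (percentage of control), where lower values mean stronger binding.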

For test [2], the target named is T1, Dual specificity mitogen-activated protein kinase kinase 4 (Homo sapiens). The test is described as follows: Inhibition of wild-type human partial length MKK4 (S84 to D399 residues) expressed in mammalian expression system assessed as residual activity at 30 nM by KINOMEscan method relative to control. Summed up: (§2)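 KINOMEscan competition binding against an immobilised ligand, run at the lower compound concentrations named in each line. Binding is reported as percentage of control (POC), with low POC indicating high affinity.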

For test [3] the target is unchanged. The test is described as follows: Inhibition of wild-type human partial length MKK4 (S84 to D399 residues) expressed in mammalian expression system assessed as residual activity at 10 nM by KINOMEscan method relative to control. Summed up:
as §2

For test [4], the target named is Serine/threonine-protein kinase B-raf (Homo sapiens) (UniProt P15056). The test is described as follows: Inhibition of BRAF (unknown origin) assessed as assessed as residual activity relative to control. Summed up: as §1
Serine/threonine-protein kinase B-raf (Homo sapiens), sequence (P15056 whole entry): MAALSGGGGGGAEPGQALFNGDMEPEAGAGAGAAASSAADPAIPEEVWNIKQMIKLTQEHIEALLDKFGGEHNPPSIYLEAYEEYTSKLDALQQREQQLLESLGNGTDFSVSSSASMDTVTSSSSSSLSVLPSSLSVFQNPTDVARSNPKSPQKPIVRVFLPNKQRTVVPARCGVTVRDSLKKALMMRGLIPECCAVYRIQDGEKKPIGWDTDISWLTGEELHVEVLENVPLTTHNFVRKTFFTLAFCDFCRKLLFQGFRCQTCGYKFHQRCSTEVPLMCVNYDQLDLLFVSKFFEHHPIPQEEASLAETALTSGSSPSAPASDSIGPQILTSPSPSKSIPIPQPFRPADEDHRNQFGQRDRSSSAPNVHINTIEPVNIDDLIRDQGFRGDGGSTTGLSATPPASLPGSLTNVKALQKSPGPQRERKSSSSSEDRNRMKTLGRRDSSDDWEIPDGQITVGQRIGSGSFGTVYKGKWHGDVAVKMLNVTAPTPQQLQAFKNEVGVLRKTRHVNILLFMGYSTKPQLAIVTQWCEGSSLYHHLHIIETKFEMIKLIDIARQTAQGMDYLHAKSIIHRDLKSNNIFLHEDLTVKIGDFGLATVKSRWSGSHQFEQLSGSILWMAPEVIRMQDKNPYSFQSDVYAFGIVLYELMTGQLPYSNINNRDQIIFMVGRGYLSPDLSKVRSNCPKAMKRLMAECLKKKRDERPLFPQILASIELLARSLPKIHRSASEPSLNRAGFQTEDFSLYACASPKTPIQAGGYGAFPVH

On to `CCCS(=O)(=O)Nc1ccc(F)c(C(=O)c2ccc3[nH]c4ncc(-c5ccc(C(=O)NCCCCCCNC(=O)c6ccc(-c7c8ccc(=[N+](C)C)cc-8oc8cc(N(C)C)ccc78)c(C(=O)[O-])c6)nc5)cc4c3c2)c1F`, for which, in test [1], the Activity was found to be 4.8%. With `CCCS(=O)(=O)Nc1ccc(F)c(C(=O)c2ccc3[nH]c4ncc(-c5ccc(C(=O)NCCCCNC(=O)c6ccc(-c7c8ccc(=[N+](C)C)cc-8oc8cc(N(C)C)ccc78)c(C(=O)[O-])c6)nc5)cc4c3c2)c1F`, the Activity in test [2] came to 4.1%; in test [1], 1.3%; in test [3], 18%; in test [4], 92%. Take `CCCS(=O)(=O)Nc1ccc(F)c(C(=O)c2c[nH]c3ncc(-c4ccc(NC(=O)CCCCNC(=O)c5ccc(-c6c7ccc(=[N+](C)C)cc-7oc7cc(N(C)C)ccc67)c(C(=O)[O-])c5)nc4)cc23)c1F`: in test [1], the Activity came to 57%.

As to `CCCS(=O)(=O)Nc1ccc(F)c(C(=O)c2ccc3[nH]c4ncc(-c5ccc(C(=O)NCCNC(=O)c6ccc(-c7c8ccc(=[N+](C)C)cc-8oc8cc(N(C)C)ccc78)c(C(=O)[O-])c6)cc5)cc4c3c2)c1F`, the Activity in test [1] turned out to be 19%. Still for that read-out and setting: to `CCCS(=O)(=O)Nc1ccc(F)c(C(=O)c2c[nH]c3ncc(-c4ccc(NC(=O)CNC(=O)c5ccc(-c6c7ccc(=[N+](C)C)cc-7oc7cc(N(C)C)ccc67)c(C(=O)[O-])c5)nc4)cc23)c1F` belongs 8.4%; to `CCCS(=O)(=O)Nc1ccc(F)c(C(=O)c2ccc3[nH]c4ncc(-c5ccc(C(=O)NCCCCNC(=O)c6ccc(-c7c8ccc(=[N+](C)C)cc-8oc8cc(N(C)C)ccc78)c(C(=O)[O-])c6)cc5)cc4c3c2)c1F`, 4.3%; to `CCCS(=O)(=O)Nc1ccc(F)c(C(=O)c2c[nH]c3ncccc23)c1F`, 14%. In the case of `CCCS(=O)(=O)Nc1ccc(F)c(C(=O)c2c[nH]c3ncc(-c4ccc(NC(=O)CNC(=O)c5ccc(-c6c7ccc(=[N+](C)C)cc-7oc7cc(N(C)C)ccc67)c(C(=O)[O-])c5)cc4)cc23)c1F`, in test [1], the Activity worked out at 11%. On the same count and under the same terms, to `CCCS(=O)(=O)Nc1ccc(F)c(C(=O)c2ccc3[nH]c4ncc(-c5ccc(C(=O)NCCCCCNC(=O)c6ccc(-c7c8ccc(=[N+](C)C)cc-8oc8cc(N(C)C)ccc78)c(C(=O)[O-])c6)cc5)cc4c3c2)c1F` belongs 32%. `CCCS(=O)(=O)Nc1ccc(F)c(C(=O)c2c[nH]c3ncc(-c4ccc(NC(=O)CNC(=O)OC(C)(C)C)cc4)cc23)c1F`: in test [1], the Activity came out at 9.2%. The same measure, in the same setting: then `CCCS(=O)(=O)Nc1ccc(F)c(C(=O)c2ccc3[nH]c4ncc(-c5ccc(C(=O)NCCCNC(=O)c6ccc(-c7c8ccc(=[N+](C)C)cc-8oc8cc(N(C)C)ccc78)c(C(=O)[O-])c6)cc5)cc4c3c2)c1F`, with 13%; and `CCCS(=O)(=O)Nc1ccc(F)c(C(=O)c2ccc3[nH]c4ncc(-c5ccc(C(=O)NCCCCCCNC(=O)c6ccc(-c7c8ccc(=[N+](C)C)cc-8oc8cc(N(C)C)ccc78)c(C(=O)[O-])c6)cc5)cc4c3c2)c1F`, with 6.6%. On the same count and under the same terms, then `CCCS(=O)(=O)Nc1ccc(F)c(C(=O)c2ccc3[nH]c4ncc(-c5cnc(C(=O)NCCCCNC(=O)c6ccc(-c7c8ccc(=[N+](C)C)cc-8oc8cc(N(C)C)ccc78)c(C(=O)[O-])c6)nc5)cc4c3c2)c1F`, with 9.3%; and `CN(C)c1ccc2c(-c3ccc(C(=O)NCC(=O)Nc4ccc(-c5cnc6[nH]cc(C(=O)c7c(F)ccc(NS(=O)(=O)Cc8ccccc8)c7F)c6c5)cn4)cc3C(=O)[O-])c3ccc(=[N+](C)C)cc-3oc2c1`, with 6.6%.

For the compound `CCCS(=O)(=O)Nc1ccc(F)c(C(=O)c2ccc3[nH]c4ncc(-c5ccc(NC(=O)CNC(=O)c6ccc(-c7c8ccc(=[N+](C)C)cc-8oc8cc(N(C)C)ccc78)c(C(=O)[O-])c6)cc5)cc4c3c2)c1F`, the Activity in test [1] is 13%. Still for that read-out and setting: then `CCCS(=O)(=O)Nc1ccc(F)c(C(=O)c2ccc3[nH]c4ncc(-c5ccc(C(=O)NCCCNC(=O)c6ccc(-c7c8ccc(=[N+](C)C)cc-8oc8cc(N(C)C)ccc78)c(C(=O)[O-])c6)nc5)cc4c3c2)c1F`, with 4.5%; and `CN(C)c1ccc2c(-c3ccc(C(=O)NCCCCC(=O)Nc4ccc(-c5cnc6[nH]cc(C(=O)c7c(F)ccc(NS(=O)(=O)Cc8ccccc8)c7F)c6c5)cn4)cc3C(=O)[O-])c3ccc(=[N+](C)C)cc-3oc2c1`, with 13%.
